The list is not random: actives were taken first. Their share in the collection is about 1%.
Yeast growth tox: Compounds toxic to wild-type S. cerevisiae growth | A595 turbidity, 16 h | growth inhibition, % at 25 µM (by protocol) | 0.3% of 30,000 active | AID 685;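 active = mutant and wild-type yeast strains alike exhibit over 30% growth inhibition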;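 also: 0% = untreated cell controls and 100% = YPD media blanks without cells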
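Schedule: 16 h growth with compound, 30 °C. System: yeast, wild-type or eIF2Bepsilon-R284H mutant. Doses: one dose, 25 µM compound[…]. Buffer or medium: YPD. Signal: turbidity measured as absorbance at 595 nm. Read-out basis: growth inhibition (%) versus cell controls and blanks.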
Yeast eIF2B: modulators of yeast eIF2B activity | S. cerevisiae eIF2B-epsilon R284H, GCN4-lacZ luminescence | inhibition, % at 25 µM (by protocol) | 0.91% of 27,000 active | AID 688;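 active = mutant luminescence inhibited past about 50% while wild type luminescence and mutant growth stay under set limits, limit read from the data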
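Material – yeast eIF2B-epsilon R284H mutant carrying GCN4–beta-galactosidase fusion · Medium – YPD yeast growth medium · Compound – one concentration, 25 µM, 0.25% DMSO · Times – 16 h at 30 °C exposure · Signal – Beta-Glo luminescence plus absorbance at 595 nm · Read-out – % inhibition of reporter signal and growth versus controls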
An asterisk follows results filed as active; nt = not tested or not shown.

SMILES | Yeast growth tox | Yeast eIF2B
Cc1ccc(-n2[nH]c(C)c(/C=C3/C=Nc4ccccc43)c2=O)cc1C | -28 | -36
COc1ccccc1NC(=S)NNC(=O)c1ccccc1 | -8 | 58*
Cn1c(CSCc2ccc(Cl)cc2)nnc1SCC(=O)Nc1nc2ccccc2s1 | -25 | 8
COc1ccc(OCc2nn3c(-c4ccccn4)nnc3s2)cc1 | 8 | 10
COc1ccc(S(=O)(=O)c2ccc(OC)c(OC)c2)cc1OC | 27 | 14
CCOc1ccc(-n2nc(C(=O)N3CCN(CC)CC3)c3ccccc3c2=O)cc1 | -21 | -18
O=C(C1COc2ccccc2O1)N1CCc2ccccc2C1 (centres undefined) | 13 | nt
O=C(C1CCCN1S(=O)(=O)c1ccc(Cl)c(Cl)c1)N1CCCCC1 (centres undefined) | 6 | 15
O=C(O)CCC(=O)N1CCN(c2cccc(Cl)c2)CC1 | -2 | 35
Cc1ccc(CSCC(=O)N2CCOCC2)cc1 | 6 | 28
CCCCN(CC)C(=O)Cn1c(=O)sc2ccccc21 | 15 | 32
CN(Cc1ccccc1)C1CC(=O)N(c2ccc(C(=O)O)cc2)C1=O (centres undefined) | -1 | -7
O=C(NC1CCCCC1)c1ccc(Cn2cc(Cl)cn2)cc1 | 17 | nt
Cc1ccc2c(CN3CCN(Cc4ccc5c(c4)OCO5)CC3)cc(=O)oc2c1C | 4 | 15
c1ccc(SCc2nc(-c3ccccn3)no2)cc1 | 18 | 64*
CCOCCCNC(=O)c1c[nH]c2ccc(C)cc2c1=O | -3 | 52*
O=C(Nc1cc(N2CCOCC2)ncn1)NC1(C(F)(F)F)Oc2ccccc2O1 | -14 | 32
Cc1ccccc1OCc1nc2c3cnn(C)c3ncn2n1 | -14 | 55*
COc1ccc2c(c1)CCc1c(C(=O)N3CCCc4ccccc43)noc1-2 | -10 | 36
Cc1cc(C(=O)Nc2nnc(C3CCCCC3)s2)no1 | -1 | 51*
Cc1cc(C)cc(NC(=O)NC2CCN(CC(=O)Nc3c(C)cc(C)cc3C)CC2)c1 | -11 | 11
CC1=Nc2ncnn2C(c2ccccc2)/C1=N\O (centres undefined) | -3 | 24
Cc1ccc2[nH]c(=O)c(CN(CCO)C(=O)N(C)C)cc2c1 | 14 | -2
Cc1ccc(O)c(-c2cc(-c3ccccc3F)[nH]n2)c1 | -5 | nt
Nc1nc2ccc(-c3nc4ccccc4o3)cc2s1 | 21 | 24
SMILES | Yeast growth tox | Yeast eIF2B
Cn1ncc(C#N)c1NC(=O)c1cc(-c2ccccc2Cl)on1 | 7 | 7
Cc1ccc(SC/C(O)=C(\C#N)c2nc3ccccc3n2C)cc1 | -18 | 12
O=C(OCCN1C(=O)c2ccccc2C1=O)C1CCN(S(=O)(=O)c2cccs2)CC1 | 35 | 11
O=C(Nc1ccccc1)C1CC=CCC1C(=O)OCC1CCCO1 (centres undefined) | 33* | 22
CCOc1cc(S(=O)(=O)N2CCCCC2)ccc1F | 16 | 3
CCOC(=O)COc1ccc(S(=O)(=O)N2CCN(C(=O)OCC)CC2)cc1 | 9 | 11
CCOC(=O)C1CCCN(C(=O)c2cc3c(C)nc4ccccc4c3o2)C1 (centres undefined) | -27 | 65*
CCOc1ccc2c(c1)C(c1ccccc1)=NNC(c1ccccc1)=N2 | -39 | -8
O=C(NC(Cc1ccccc1)C(=O)OCC(=O)N1CCc2ccccc21)c1ccco1 (centres undefined) | -19 | 52*
CCCCN1C(=O)CN(CCc2ccccc2)C(=O)C1c1ccc(OC)cc1 (centres undefined) | 1 | 58*
CNc1nc(N(C)C)nc(N(C)C)n1 | 1 | 9
CCOC(=O)c1c(NC(=O)c2c(Br)cnn2CC)sc(C)c1C | -17 | 26
O=C(Nc1nc(-c2ccc(S(=O)(=O)N3CCCC3)cc2)cs1)c1cccs1 | nt | 5
Cc1cc(C)cc(NS(=O)(=O)c2ccc3[nH]c(=O)[nH]c3c2)c1 | 0 | 52*
CCOC(=O)C(C)CC(C)C(=O)N1CCOCCOCCN(C(=O)C(C)CC(C)C(=O)OCC)CCOCC1 (centres undefined) | 21 | 9
Nc1ccc2oc(CCc3ccccc3)nc2c1 | -3 | 53*
COc1ccccc1/C=N/n1c(C)nnc1-n1nc(C)cc1C | 7 | 17
C=CCc1c(C)nc(SC(C)C)[nH]c1=O | -13 | 52*
O=C1CC(N2CCN(c3ccc(F)cc3)CC2)C(=O)N1Cc1cccs1 (centres undefined) | 2 | 5
COc1ccc(C2=[N+]([O-])C(C)(C)N(O)C2C)cc1 (centres undefined) | 3 | 10
Fc1cccc(-c2cc3nc(-c4ccccc4)cc(N4CCC5(CC4)OCCO5)n3n2)c1 | nt | -2
O=C(CCl)Nc1cc(-c2ccccc2)nn1-c1ccccc1 | 59* | nt
CCn1c(COc2ccccc2C)nnc1SCC(=O)CC(=O)Nc1ccccc1 | 18 | 18
Cc1cc(N2CCOCC2)n2ncc(-c3ccccc3)c2n1 | 3 | -1
Cc1ccc(O)c(-c2cc(-c3cccc(F)c3)n[nH]2)c1 | 51* | nt
SMILES | Yeast growth tox | Yeast eIF2B
Cc1cc(Cl)cc(Br)c1OCCCN1C(=O)NC(C)(C)C1=O | 8 | 16
COc1ccc(OC)c(C2=NOC(C(=O)NCc3ccco3)C2)c1 (centres undefined) | 11 | nt
CCOC(=O)c1sc2ccc(S(=O)(=O)N3CC(C)CC(C)C3)cc2c1N (centres undefined) | -1 | 10
CN1C(=O)N(C)C2(c3ccccc3)NC(=O)NC12c1ccccc1 (centres undefined) | 3 | 54*
CN1C(=O)CC2(CC(=O)N(Cc3ccccc3)C2)C1=O (centres undefined) | nt | 61*
N#C/C(=C/c1ccc(N2CCCCC2)o1)c1cccc(F)c1 | 13 | nt
O=C(COC(=O)CCc1ccc(S(=O)(=O)N2CCOCC2)cc1)Nc1ccc(Cl)cn1 | 10 | 17
CCC(C)N(C(=O)COC(=O)c1[nH]c(C)c(C(C)=O)c1C)C1CCS(=O)(=O)C1 (centres undefined) | -1 | 54*
O=C(CCc1c[nH]c2ccccc12)NC1CC1 | 20 | 5
COc1ccc(NC(=O)C(=O)NCCN2CCN(C(=O)c3cccs3)CC2)cc1 | -23 | 52*
CCN1C(=O)c2cccc3c(S(=O)(=O)Nc4ccc(OC)cc4OC)ccc1c23 | -5 | 20
O=C(Nc1nnc(COc2ccc(Cl)cc2)s1)c1cccs1 | 2 | 50*
COCCCNC(=O)CSC1=Nc2ccccc2C2=NC(CC(=O)NCc3ccccc3)C(=O)N12 (centres undefined) | 4 | 38
CN(c1ccccc1)c1nc(-n2ccnc2)nc(-n2ccnc2)n1 | -2 | 28
COc1cc(OC)cc(C(=O)N2CCCc3ccccc32)c1 | 2 | 19
CCCc1ccc(Oc2c(-c3ccc(O)c(C)c3O)n[nH]c2C)cc1 | 81* | -32
CC(SC1CCCC1)C(=O)NC(C)(C#N)C(C)C (centres undefined) | -8 | 15
O=C(CNS(=O)(=O)c1cccs1)N1CCc2ccccc2C1 | 16 | 21
Cc1ccc(N2CC(C(=O)Nc3ccccc3C(=O)NC3CCCCC3)CC2=O)cc1C (centres undefined) | 10 | 54*

Compound activity deposited in PubChem BioAssay by PCMD.
